From article PMC7522377 (International Journal of Pharmaceutics: X, 2020)
Structures can show the parent of a compound that is named as a salt.

Legend:
MiaPaCa-2 cells [1] = assay: Cytotoxicity in 2D culture, Alamar blue assay; type: cell-based; details: Homo sapiens, MIA PaCa-2, 48 h, read-out: IC50 μM (2D MiaPaCa-2 culture)
Summary of the method: (§1)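 Cells in DMEM (high glucose, 10% FBS, 1% PenStrep) were seeded at 1 × 10³/well and kept at 37 °C, 5% CO2. At 70–75% confluence they were treated for 48 h in triplicate per concentration; GemHCl ran 5–60 μM, diluted from a PBS stock into medium. Viability: 0.05% resazurin added for 4 h, fluorescence read at ex 560/580, em 590/610 nm; percent viable cells calculated; n = 3.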

MiaPaCa-2 cells [2] = assay: Cytotoxicity in 3D spheroid culture, Alamar blue assay; type: cell-based; details: Homo sapiens, MIA PaCa-2, 48 h, read-out: IC50 μM (3D MiaPaCa-2 culture)
Summary of the method: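 MiaPaCa-2 cells were seeded at 3.0 × 10⁴/well in spheroid-forming plates and grown 72 h to form spheroids. Half the medium was then replaced with drug in growth medium for 48 h at 37 °C, 5% CO2. Resazurin (0.05%) was added for 4 h, and fluorescence was read at ex 560/580, em 590/610 nm to give percent viability.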

PPCL-46 cells [3] = assay: Cytotoxicity in 2D culture, Alamar blue assay; type: cell-based; details: Homo sapiens, 48 h, read-out: IC50 μM (2D PPCL-46 culture), 48 h treatment, mean ± SEM, n = 3
Summary of the method: as §1

PPCL-46 cells [4] = assay: Cytotoxicity and spheroid integrity in 3D spheroid culture, Alamar blue assay; type: cell-based, human
[5] = Pharmacokinetic study after single intravenous bolus; type: in vivo; details: mice, iv bolus 30 mg/kg Gem equivalent, one-compartment model
Summary of the method: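 Normal healthy mice were grouped as control, gemcitabine hydrochloride, or test compound. Each received a single intravenous bolus of 30 mg/kg gemcitabine equivalent; controls got 0.9% NaCl saline. Gemcitabine was measured in blood and tissue supernatants by peak area. Recovery was checked against control supernatants spiked with 0.5 μg/mL gemcitabine. Groups were compared by t-test.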

[6] = Acute toxicity: liver enzymes activity; type: in vivo, mice; details: serum
Summary of the method: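 Blood was drawn 24 h after one IV dose of 30 mg/kg gemcitabine equivalent; controls were untreated. Serum was spun at 3500 rpm for 6 min, serially diluted, and run in triplicate in kit enzyme/substrate mixes at 37 °C. AST: glutamate standard, 450 nm. ALT: pyruvate standard, 595 nm. Activity = product formed × dilution / (reaction time × sample volume).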

liver and kidney tissues = assay: Acute toxicity: histology; type: in vivo, mice; details: 30 mg/kg Gem equivalent, single iv bolus, H&E staining
Summary of the method: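 Normal healthy mice got one IV bolus of test compound or GemHCl at 30 mg/kg gemcitabine equivalent; controls got none. Liver and kidneys were rinsed in PBS and fixed in 10% neutral buffered formalin for 48 h at room temperature. Tissue was paraffin-embedded, cut at 5 μm, H&E-stained and examined by light microscopy at 20×.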

EGFR = assay: Immunohistochemical staining of PDX tumor sections; type: in vivo, human; details: PDX tumor tissue of treated mice
Summary of the method: (§2)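 PDX tumours from treated mice were excised, PBS-washed, fixed 24 h in 10% buffered formalin and moved to 70% ethanol. Sections were immunostained for the target protein, dehydrated, coverslipped and scanned as whole slides at 40×. Staining was scored on the IHC scale (0, 1+, etc.).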

HER2 = assay: Immunohistochemical staining of PDX tumor sections; type: in vivo, human; details: PDX tumor tissue of treated mice
Summary of the method: as §2

VEGF receptor = assay: Immunohistochemical staining of PDX tumor sections; type: in vivo, human; details: PDX tumor tissue of treated mice
Summary of the method: as §2

[7] = 24 h after 30 mg/kg Gem equivalent iv, mean ± SD, n = 3

Nc1ccn([C@@H]2O[C@H](CO)[C@@H](O)C2(F)F)c(=O)n1 [GemHCl, Gemcitabine Hydrochloride]
IC50 (MiaPaCa-2 cells [1]): 45.7 ± 1.4 µM | IC50 (MiaPaCa-2 cells [2]): 55.8 ± 1.2 µM | IC50 (PPCL-46 cells [3]): 75.5 ± 1.9 µM | IC50 (PPCL-46 cells [4]; Homo sapiens, 48 h, read-out: IC50 μM (3D PPCL-46 culture)): 95.2 ± 1.4 µM | PPCL-46 spheroidal integrity after treatment (PPCL-46 cells [4]; varying concentrations, images of spheroids): smaller surface spheroidal area with less non-spheroidal shapes | AUC (0-t) [5]: 28200 ± 4300 ng·h/mL | Vss (volume of distribution at steady state) [5]: 21.7 ± 3.6 μg/(μg/mL) | AST level compared with control group ([6]; 30 mg/kg Gem equivalent): no statistically significant elevation | ALT [6, 7]: 232 ± 28 mUnits/mL | AST [6, 7]: 85 ± 9 mUnits/mL | histopathological examination of kidney and liver compared to control (liver and kidney tissues): no significant morphological changes | EGFR expression (IHC score) (EGFR): IHC 1+ | HER2 expression (IHC score) (HER2): IHC 2+ | VEGF receptor expression (IHC score) (VEGF receptor): IHC 3+
